Test results reported in ChEMBL document CHEMBL1154857, “Antimycobacterial flavonoids from the leaf extract of Galenia africana” (J Nat Prod, 2009).
Values after ≈ are worked out from the molar mass of the structure shown. Active and inactive are the calls of the source. The calls are words filed in the database; no cut-off is given here.

Columns and labels:
[1] = test system: Mycobacterium tuberculosis; assay: Antitubercular activity against Mycobacterium tuberculosis H37Rv by radiometric method; assay type: functional
Procedure, shortened: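 M. tuberculosis H37Rv (ATCC […], drug-susceptible) tested by the radiometric BACTEC method. MIC was judged from ΔGI against a control vial inoculated at 10⁻² dilution. MBC was also determined. Highest concentration tested was 620.0 µg/mL.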

[2] = test system: Mycobacterium tuberculosis; assay: Antitubercular activity against Mycobacterium tuberculosis H37Rv infected in human U937 cells by radiometric method; assay type: functional, U-937
[3] = test system: Mycobacterium tuberculosis; assay: Antitubercular activity against Mycobacterium tuberculosis H37Rv infected in human U937 cells at MBC by radiometric method; assay type: functional, U-937
[4] = test system: Mycolicibacterium smegmatis; assay: Antibacterial activity against Mycobacterium smegmatis MC2 155 by microplate dilution method; assay type: functional; conditions: str. MC2 155
Procedure, shortened: (§1)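 M. smegmatis MC2 155 tested by microplate broth dilution. Highest concentration tested was 620.0 µg/mL. Read-out was MIC, and MBC where determined.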

[5] = target: Mycothione reductase (Mycobacterium tuberculosis) (UniProt P9WHH3); assay: Inhibition of Mycobacterium tuberculosis mycothiol disulfide reductase assessed as NADPH oxidation at 800 uM by Ellmans reagent method
Mycothione reductase (Mycobacterium tuberculosis), sequence (P9WHH3 whole entry): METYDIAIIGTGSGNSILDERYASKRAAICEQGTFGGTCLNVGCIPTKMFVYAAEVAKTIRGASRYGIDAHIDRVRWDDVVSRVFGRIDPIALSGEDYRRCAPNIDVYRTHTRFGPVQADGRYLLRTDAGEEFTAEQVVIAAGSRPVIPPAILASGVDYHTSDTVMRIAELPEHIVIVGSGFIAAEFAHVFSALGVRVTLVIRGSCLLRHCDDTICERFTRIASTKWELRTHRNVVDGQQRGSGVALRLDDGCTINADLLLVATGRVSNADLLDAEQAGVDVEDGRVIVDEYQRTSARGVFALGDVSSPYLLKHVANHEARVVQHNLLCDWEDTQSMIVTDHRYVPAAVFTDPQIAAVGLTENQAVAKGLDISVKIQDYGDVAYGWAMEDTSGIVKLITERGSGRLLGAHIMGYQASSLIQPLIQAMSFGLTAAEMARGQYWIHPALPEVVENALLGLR
Procedure, shortened: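 M. tuberculosis mycothiol disulfide reductase (NADPH-dependent) used with the mycothiol analogue BnOMSH as substrate. Activity was followed as the increase in absorbance at […] from reduction of Ellman's reagent by the BnOMSH formed.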

U-937 = assay: Cytotoxicity against human U937 cells; assay type: cell-based
[6] = test system: Mycolicibacterium smegmatis; assay: Antibacterial activity against Mycobacterium smegmatis MC2 155 at 620 ug/ml by microplate dilution method; assay type: functional, organism-based; conditions: str. MC2 155; procedure, shortened: as §1

SMILES | MIC [1] [µM] | MIC [2] [µM] | inhibition (INH) [3] [%] | MBC [2] [µM] | MBC [4] [µM] | MIC [4] [µM] | inhibition [5] | IC50 (U-937) [µM] | MIC [6]
NNC(=O)c1ccncc1 [ISONIAZID] | 1.4 (≈ 0.192 µg/mL) | 2.9 (≈ 0.398 µg/mL) |  |  |  |  |  |  | 
O=C1C[C@@H](c2ccccc2O)Oc2cc(O)cc(O)c21 | 368 (≈ 100 µg/mL) | 368 (≈ 100 µg/mL) | 99.5 | 735 (≈ 200 µg/mL) | 441 (≈ 120 µg/mL) | 110 (≈ 30 µg/mL) | inactive | 110 | 
COc1cccc2c1C(=O)c1c(O)c3c(c(O)c1C2=O)C[C@@](O)(C(=O)CO)C[C@@H]3O[C@H]1C[C@H](N)[C@H](O)[C@H](C)O1 [DOXORUBICIN] |  |  |  |  |  |  |  | 1.1 | 
O=C(/C=C/c1ccccc1)c1ccc(O)cc1O [2',4'-DIHYDROXYCHALCONE] | 195 (≈ 46.9 µg/mL) | 195 (≈ 46.9 µg/mL) | 99.5 | 416 (≈ 100 µg/mL) | 234 (≈ 56.3 µg/mL) | 469 (≈ 113 µg/mL) | inactive | 80.2 | 
O=C(/C=C/c1cccc(O)c1)c1ccc(O)cc1O | 417 (≈ 107 µg/mL) | 184 (≈ 47.1 µg/mL) | 99.5 | 368 (≈ 94.2 µg/mL) |  |  | inactive | 415 | inactive
COc1c(O)ccc(C(=O)/C=C/c2cccc(O)c2)c1O |  |  |  |  |  |  |  | 333 | 
O=C(O)c1cn(C2CC2)c2cc(N3CCNCC3)c(F)cc2c1=O [CIPROFLOXACIN] |  |  |  |  | 2.2 (≈ 0.729 µg/mL) | 1.5 (≈ 0.497 µg/mL) |  |  | 
